From ChEMBL document CHEMBL1127389, “Synthesis and biological activity of 2-hydroxy and 2-alkoxy analogs of 1 alpha,25-dihydroxy-19-norvitamin D3” (1994) come the findings set out here.

For experiment [1], the species on record is Rattus norvegicus. Nature of the experiment: Bone calcium-mobilizing activity with compound concentration 130 (pmol/d/7 days). The format is functional, organism-based. A digest of the protocol:
(§1)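 Holtzman weanling rats were fed a vitamin D-deficient diet with 0.47% Ca for 1 week, then a 0.02% Ca diet. They received daily intraperitoneal doses in 0.1 mL of 95:5 propylene glycol/ethanol for 7 days; controls got vehicle. Rats were killed 24 h after the last dose. Serum Ca was measured by automatic calcium titrator; on this diet, the rise in serum Ca is taken as bone Ca mobilization. At least 6 rats/group; Student's t-test.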

The species entered for experiment [2] is Rattus norvegicus. Nature of the experiment: Bone calcium-mobilizing activity with compound concentration 325 (pmol/d/7 days). The format is functional, organism-based. Also noted: unit not given here. Put shortly: as §1
The species entered for experiment [3] is Rattus norvegicus. Description: Bone calcium-mobilizing activity with compound concentration 260 (pmol/d/7 days). Format: functional, organism-based. Put shortly: as §1
Experiment [4] is filed under the species Rattus norvegicus. Description: Tested in the vitamin D-deficient rat for the ability to support intestinal absorption of calcium with compound concentration 130 (pmol/d/7 days) expressed as Serum/Mucosal ratio. The format is functional.
For experiment [5], the species on record is Rattus norvegicus. Description: Tested in the vitamin D-deficient rat for the ability to support intestinal absorption of calcium with compound concentration 260 (pmol/d/7 days) expressed as Serum/Mucosal ratio. Format: functional. A digest of the protocol: (§2)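 Vitamin D-deficient Holtzman weanling rats were kept 1 week on a 0.47% Ca diet, then on a 0.02% Ca diet. They were given intraperitoneal injections daily for 7 days in 0.1 mL of 95:5 propylene glycol/ethanol, with vehicle controls, and killed 24 h after the last dose. Transport was measured by everted sac of the proximal 10 cm of intestine, as the ratio of sac Ca to final medium Ca (S/M). Groups had at least 6 rats; Student's t-test.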

Experiment [6] is filed under the species Rattus norvegicus. Description: Tested in the vitamin D-deficient rat for the ability to support intestinal absorption of calcium with compound concentration 325 (pmol/d/7 days) expressed as Serum/Mucosal ratio. Format: functional.
For experiment [7], the species on record is Rattus norvegicus. Description: Tested in the vitamin D-deficient rat for the ability to support intestinal absorption of calcium with compound concentration 65 (pmol/d/7 days) expressed as Serum/Mucosal ratio. Format: functional.
Experiment [8] is filed under the species Rattus norvegicus. Description: Bone calcium-mobilizing activity with compound concentration 65 (pmol/d/7 days). Format: functional, organism-based. A digest of the protocol: as §1
For experiment [9], the species on record is Rattus norvegicus. Description: Bone calcium-mobilizing activity with compoundm concentration 130 (pmol/d/7 days). The format is functional, organism-based. Put shortly:
as §1

The species named for experiment [10] is Rattus norvegicus. Description: tested in the vitamin D-deficient rat for the ability to support intestinal absorption of calcium with compound concentration 130 (pmol/d/7 days) expressed as Serum/Mucosal ratio. Format: functional. A digest of the protocol:
as §2

Experiment [11] is filed under the species Rattus norvegicus. Nature of the experiment: tested in the vitamin D-deficient rat for the ability to support intestinal absorption of calcium with compound concentration 325 (pmol/d/7 days) expressed as Serum/Mucosal ratio. The format is functional. A digest of the protocol: as §2
For experiment [12], the species on record is Rattus norvegicus. Description: tested in the vitamin D-deficient rat for the ability to support intestinal absorption of calcium with compound concentration 65 (pmol/d/7 days) expressed as Serum/Mucosal ratio. Format: functional. Put shortly:
as §2

The species named for experiment [13] is Rattus norvegicus. Nature of the experiment: tested in the vitamin D-deficient rat for the ability to support intestinal absorption of calcium with compound concentration 260 (pmol/d/7 days) expressed as Serum/Mucosal ratio. Format: functional. A digest of the protocol: as §2
The species named for experiment [14] is Rattus norvegicus. Description: Bone calcium-mobilizing activity with concentration 260 (pmol/d/7 days). Format: functional, organism-based. Put shortly:
as §1

“And” between values parts separate entries of the source, which are not always exact repeats. Equal entries are not always repeated.

As for `C[C@H](CCCC(C)(C)O)[C@H]1CC[C@H]2/C(=C/C=C3C[C@@H](O)C(OCCCO)[C@H](O)C3)CCC[C@]12C` (stereo partly specified) [listing 1 of 3 here], the Serum Ca2+ was determined as 4.9 in the experiment listed under Rattus norvegicus [1], 5.8 in the experiment listed under Rattus norvegicus [2] and 4.7 in the experiment listed under Rattus norvegicus [3].

`C=C1/C(=C/C=C2/CCCC3(C)C2CCC3[C@H](C)CCCC(C)(C)O)C[C@@H](O)C[C@@H]1O` (stereo partly specified): the Ratio in the experiment filed under Rattus norvegicus [4] was 8 and 7.1; in the experiment filed under Rattus norvegicus [5], 10.5; in the experiment filed under Rattus norvegicus [6] it was 10.5 and 7.8; in the experiment filed under Rattus norvegicus [7], 8.3. In addition, the Serum Ca2+ in the experiment filed under Rattus norvegicus [2] is 6.8 and 7.1; in the experiment listed under Rattus norvegicus [3] it was 5.9.

As for `C[C@H](CCCC(C)(C)O)[C@H]1CC[C@H]2/C(=C\C=C3C[C@@H](O)C(O)[C@H](O)C3)CCC[C@]12C` (stereo partly specified) [listing 1 of 3 here], the Serum Ca2+ was 4.2 and 4.1 in the experiment filed under Rattus norvegicus [2]; 4.2 in the experiment filed under Rattus norvegicus [8]; 4.1 in the experiment filed under Rattus norvegicus [9].

Consider `C[C@H](CCCC(C)(C)O)[C@H]1CC[C@H]2/C(=C\C=C3C[C@@H](O)C(O)[C@H](O)C3)CCC[C@]12C` (stereo partly specified) [listing 2 of 3 here], for which the results for the Ratio in the experiment listed under Rattus norvegicus [10] and in the experiment listed under Rattus norvegicus [11] were 5.3 and 5, respectively.

Regarding `C[C@H](CCCC(C)(C)O)[C@H]1CC[C@H]2/C(=C/C=C3C[C@@H](O)C(OCCCO)[C@H](O)C3)CCC[C@]12C` (stereo partly specified) [listing 2 of 3 here], the Ratio in the experiment filed under Rattus norvegicus [10] amounted to 3.5; in the experiment listed under Rattus norvegicus [11], 4.3.

Take `C[C@H](CCCC(C)(C)O)[C@H]1CC[C@H]2/C(=C\C=C3C[C@@H](O)C(O)[C@H](O)C3)CCC[C@]12C` (stereo partly specified) [listing 3 of 3 here]: the results for the Ratio in the experiment listed under Rattus norvegicus [11] and in the experiment filed under Rattus norvegicus [12] were 10.8 and 5.8, respectively.

For the compound `C[C@H](CCCC(C)(C)O)[C@H]1CC[C@H]2/C(=C/C=C3C[C@@H](O)C(OCCCO)[C@H](O)C3)CCC[C@]12C` (stereo partly specified) [listing 3 of 3 here], the Ratio in the experiment filed under Rattus norvegicus [13] amounted to 5.7.

On to `C[C@H](CCCC(C)(C)O)[C@H]1CC[C@H]2/C(=C/C=C3C[C@@H](O)C(OCc4ccccc4)[C@H](O)C3)CCC[C@]12C` (stereo partly specified), for which the Ratio in the experiment listed under Rattus norvegicus [5] is on record as 11.9. In addition, in the experiment listed under Rattus norvegicus [14], the Serum Ca2+ was 4.6.
